Drawing on ChEMBL document CHEMBL1155940, “Synthesis and preliminary pharmacological evaluation of novel derivatives of L-beta-threo-benzylaspartate as inhibitors of the neuronal glutamate transporter EAAT3” (Bioorg Med Chem, 2008), this text covers IC50, fold change (FC) and residual activity for 13 molecules.

The first assay deals with T1, Excitatory amino acid transporter 3 (Homo sapiens, UniProt P43005).
T1 sequence (P43005 whole entry): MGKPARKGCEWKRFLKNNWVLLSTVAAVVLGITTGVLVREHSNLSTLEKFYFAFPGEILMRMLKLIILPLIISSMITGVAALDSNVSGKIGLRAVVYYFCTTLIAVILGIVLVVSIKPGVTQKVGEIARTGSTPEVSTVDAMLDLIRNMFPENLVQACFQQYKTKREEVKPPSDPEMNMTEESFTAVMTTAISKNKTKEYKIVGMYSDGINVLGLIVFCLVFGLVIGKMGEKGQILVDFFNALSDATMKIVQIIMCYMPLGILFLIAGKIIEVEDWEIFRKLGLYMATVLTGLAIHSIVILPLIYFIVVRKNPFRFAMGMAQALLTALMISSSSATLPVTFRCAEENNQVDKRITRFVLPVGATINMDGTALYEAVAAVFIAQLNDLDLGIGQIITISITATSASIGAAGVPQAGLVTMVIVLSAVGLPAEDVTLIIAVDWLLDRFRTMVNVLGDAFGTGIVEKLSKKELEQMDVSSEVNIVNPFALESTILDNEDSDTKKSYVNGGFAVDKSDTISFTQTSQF
Kind of assay: Displacement of [3H]D-aspartate from human EAAT3 expressed in mouse C17.2 cells. The class given is cell-based. Put shortly:
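C17.2 neuroprogenitor cells (passages 10–20) seeded at 5 × 10^4/well, transiently transfected with human EAAT3 plasmid 24 h after plating, assayed 24 h later. Cells preincubated 5 min at 37°C in HEPES-buffered saline, pH 7.4, then given 1 µM 3H-D-aspartate with varying inhibitor concentrations. Rinsed with ice-cold buffer after uptake and read by scintillation counting. Corrected for 4°C background. IC50 from a one-site fit, ±SEM.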
Background: Displacement assays read how much labelled ligand stays bound in the presence of the test substance.
As a reminder, the IC50 is the point on the concentration scale where inhibition reaches its midpoint. A low value points to greater potency. Molecule `N[C@H](C(=O)O)[C@H](Cc1cccc(F)c1)C(=O)O` showed a 50% inhibitory concentration (IC50) of 2.46 µM.
On the same count and under the same terms, the figure for `N[C@H](C(=O)O)[C@@H](Cc1cccc(F)c1)C(=O)O` is 21.1 µM.

A further assay is filed under the species Homo sapiens. Kind of assay: Selectivity for human EAAT3 over human EAAT1 expressed in mouse C17.2 cells. Type of assay: cell-based.
Take `N[C@H](C(=O)O)[C@H](Cc1ccccc1)C(=O)O`: the fold change (FC) amounted to 10.

The target in a further assay is T2, Excitatory amino acid transporter 3 (Homo sapiens) (UniProt P43005).
T2 sequence (whole entry): T1 sequence (P43005 whole entry)
Kind of assay: Residual [3H]D-aspartate uptake at human EAAT3 expressed in mouse C17.2 cells at 100 uM relative to control.
As usually defined, the residual activity is the signal under treatment as a percentage of the control signal. For the molecule `Cc1cccc(CC(C(=O)O)[C@H](N)C(=O)O)c1` (mixture of isomers), the residual activity is 33%.
With `N[C@H](C(=O)O)[C@H](Cc1ccccc1)C(=O)O`, the residual activity was 1%.
`N[C@H](C(=O)O)C(Cc1cccc(Br)c1)C(=O)O` (mixture of isomers) gave a residual activity of 8%.
In turn, `N[C@H](C(=O)O)C(Cc1cccc([N+](=O)[O-])c1)C(=O)O` (mixture of isomers) displayed a residual activity of 29%.
Regarding `N[C@H](C(=O)O)C(Cc1cccc(F)c1)C(=O)O` (stereo not given in full), the residual activity stood at 0%.
Same read-out and setting: as for `N[C@H](C(=O)O)C(Cc1ccc2ccccc2c1)C(=O)O` (stereo not given in full), the figure is 68%; as for `Cc1cc(C)cc(CC(C(=O)O)[C@H](N)C(=O)O)c1` (mixture of isomers), 36%.
Same read-out and setting: as for `N[C@H](C(=O)O)C(Cc1ccc(F)cc1)C(=O)O` (mixture of isomers), the figure is 7%.
Still for that read-out and setting: the figure for `N[C@H](C(=O)O)C(Cc1ccccc1)C(=O)O` (stereo not given in full) is 4%.
In turn, `N[C@H](C(=O)O)C(Cc1ccc([N+](=O)[O-])cc1)C(=O)O` (stereo not given in full) showed a residual activity of 65%.
On the same count and under the same terms, the figure for `N[C@H](C(=O)O)C(Cc1c(Cl)cccc1Cl)C(=O)O` (stereo not given in full) is 86%.

The species named for a further assay is Homo sapiens. The assay can be described thus: Selectivity for human EAAT3 over human EAAT2 expressed in mouse C17.2 cells. Type of assay: cell-based.
In turn, `N[C@H](C(=O)O)[C@H](Cc1ccccc1)C(=O)O` had a fold change (FC) of 10.
